Source: ChEMBL document CHEMBL2034910, “Synthesis, biological evaluation and 3D-QSAR studies of novel 4,5-dihydro-1H-pyrazole niacinamide derivatives as BRAF inhibitors” (Bioorg Med Chem, 2012)

Key:
[1] = Inhibition of mouse full length GST-tagged BRAF V600E mutant-mediated Mek1 phosphorylation preincubated for 1 hr prior to substrate addition measured after 25 mins by PAGE analysis
[2] = Antiproliferative activity against human WM266.4 cells after 24 hrs by MTT assay; assay type: functional; settings: WM 266-4, 24 h
In short: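 WM266.5 (so in the source) melanoma cells in DMEM/10% FBS, 37 °C, 5% CO2; seeded 1000 cells/well and left 24 h to reattach. DMSO stocks (20 mM) serially diluted in medium to final 100 µM–0.005 µM. Exposure 24 h at 37 °C. Viability by MTT reduction, absorbance at 590 nm; GI50 calculated.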

[3] = Acute oral toxicity in po dosed rat after 14 days; assay type: organism-based; settings: in vivo
In short: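 Single 5000 mg/kg dose given by oral gavage to ten healthy rats. Mortality, gross toxicity signs and behavioural changes were checked at least once daily for 14 days. Body weights were taken before dosing and on days 7 and 14.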

Row | SMILES | IC50 [1] | pIC50 [1] | GI50 [2] | LD50 at 336 h [3]
1 | COc1ccc(C2=NN(C(=O)c3ccc(C)nc3)C(c3ccc(Br)cc3)C2)cc1 (stereo not drawn) | 4.23 µM | 5.373 | 4.28 µM | –
2 | COc1ccc(C2=NN(C(=O)c3ccc(C)nc3Cl)C(c3ccc(Br)cc3)C2)cc1 (stereo not drawn) | 6.76 µM | 5.17 | 8.47 µM | –
3 | COc1ccc(C2=NN(C(=O)c3ccc(Cl)nc3)C(c3ccc(OC)cc3)C2)cc1 (stereo not drawn) | 7.56 µM | 5.121 | 6.45 µM | –
4 | COc1ccc(C2=NN(C(=O)c3ccc(C)nc3)C(c3ccc(OC)cc3)C2)cc1 (stereo not drawn) | 3.42 µM | 5.466 | 4.93 µM | –
5 | COc1ccc(C2=NN(C(=O)c3ccc(Cl)nc3)C(c3ccc(Br)cc3)C2)cc1 (stereo not drawn) | 6.89 µM | 5.162 | 7.13 µM | –
6 | Cc1ccc(C(=O)N2N=C(c3ccc(Cl)cc3)CC2c2ccc(Cl)cc2)cn1 (stereo not drawn) | 3.58 µM | 5.446 | 3.79 µM | –
7 | COc1ccc(C2=NN(C(=O)c3cncc(Br)c3)C(c3ccc(OCc4ccccc4)cc3)C2)cc1 (stereo not drawn) | 4.27 µM | 5.272 | 6.24 µM | –
8 | Cc1ccc(C(=O)N2N=C(c3ccc(Cl)cc3)CC2c2ccc(OCc3ccccc3)cc2)cn1 (stereo not drawn) | 7.02 µM | 5.154 | 9.2 µM | –
9 | COc1ccc(C2=NN(C(=O)c3ccc(C)nc3)C(c3ccc(Cl)cc3)C2)cc1 (stereo not drawn) | 0.2 µM | 6.796 | 0.89 µM | > 5000 mg/kg
10 | COc1ccc(C2=NN(C(=O)c3ccc(C)nc3Cl)C(c3ccc(OC)cc3)C2)cc1 (stereo not drawn) | 5.14 µM | 5.289 | 5.74 µM | –
11 | COc1ccc(C2=NN(C(=O)c3cccnc3Cl)C(c3ccc(Br)cc3)C2)cc1 (stereo not drawn) | 5.57 µM | 5.254 | 3.05 µM | –
12 | Cc1ccc(C(=O)N2N=C(c3ccc(Cl)cc3)CC2c2ccc(Br)cc2)c(Cl)n1 (stereo not drawn) | 7.35 µM | 5.134 | 10.8 µM | –
13 | O=C(c1cccnc1Cl)N1N=C(c2ccc(Cl)cc2)CC1c1ccc(OCc2ccccc2)cc1 (stereo not drawn) | 4.42 µM | 5.355 | 7.71 µM | –
14 | COc1ccc(C2=NN(C(=O)c3cncc(Br)c3)C(c3ccc(OC)cc3)C2)cc1 (stereo not drawn) | 4.58 µM | 5.339 | 7.56 µM | –
15 | COc1ccc(C2=NN(C(=O)c3ccc(Cl)nc3)C(c3ccc(Cl)cc3)C2)cc1 (stereo not drawn) | 0.51 µM | 6.292 | 1.45 µM | –
16 | O=C(c1ccc(Cl)nc1)N1N=C(c2ccc(Cl)cc2)CC1c1ccc(OCc2ccccc2)cc1 (stereo not drawn) | 16.4 µM | 4.784 | 13.2 µM | –
17 | CNC(=O)c1cc(Oc2ccc(NC(=O)Nc3ccc(Cl)c(C(F)(F)F)c3)cc2)ccn1 [SORAFENIB] | 0.06 µM | – | 8.12 µM | –
18 | COc1ccc(C2=NN(C(=O)c3cccnc3Cl)C(c3ccc(Cl)cc3)C2)cc1 (stereo not drawn) | 0.47 µM | 6.328 | 0.78 µM | –

Row | SMILES | IC50 [1] | pIC50 [1] | GI50 [2] | LD50 at 336 h [3]
19 | Cc1ccc(C(=O)N2N=C(c3ccc(Cl)cc3)CC2c2ccc(Cl)cc2)c(Cl)n1 (stereo not drawn) | 7.77 µM | 5.11 | 8.87 µM | –
20 | O=C(c1cccnc1Cl)N1N=C(c2ccc(Cl)cc2)CC1c1ccc(Br)cc1 (stereo not drawn) | 8.67 µM | 5.062 | 7.45 µM | –
21 | O=C(c1cccnc1Cl)N1N=C(c2ccc(Cl)cc2)CC1c1ccc(Cl)cc1 (stereo not drawn) | 2.12 µM | 5.672 | 3.58 µM | –
22 | COc1ccc(C2=NN(C(=O)c3ccc(C)nc3Cl)C(c3ccc(OCc4ccccc4)cc3)C2)cc1 (stereo not drawn) | 3.01 µM | 5.521 | 10.5 µM | –
23 | O=C(c1ccc(Cl)nc1)N1N=C(c2ccc(Cl)cc2)CC1c1ccc(Cl)cc1 (stereo not drawn) | 7.16 µM | 5.145 | 9.89 µM | –
24 | COc1ccc(C2=NN(C(=O)c3ccc(Cl)nc3)C(c3ccc(OCc4ccccc4)cc3)C2)cc1 (stereo not drawn) | 6.78 µM | 5.369 | 10.6 µM | –
25 | COc1ccc(C2=NN(C(=O)c3ccc(C)nc3)C(c3ccc(OCc4ccccc4)cc3)C2)cc1 (stereo not drawn) | 1.63 µM | 5.788 | 7.95 µM | –
26 | COc1ccc(C2=NN(C(=O)c3cncc(Br)c3)C(c3ccc(Cl)cc3)C2)cc1 (stereo not drawn) | 0.38 µM | 6.42 | 1.29 µM | –
27 | COc1ccc(C2=NN(C(=O)c3cncc(Br)c3)C(c3ccc(Br)cc3)C2)cc1 (stereo not drawn) | 3.51 µM | 5.455 | 5.63 µM | –
28 | O=C(c1cncc(Br)c1)N1N=C(c2ccc(Cl)cc2)CC1c1ccc(Cl)cc1 (stereo not drawn) | 4.77 µM | 5.321 | 6.09 µM | –
29 | COc1ccc(C2=NN(C(=O)c3cccnc3Cl)C(c3ccc(OC)cc3)C2)cc1 (stereo not drawn) | 6.14 µM | 5.212 | 4.35 µM | –
30 | Cc1ccc(C(=O)N2N=C(c3ccc(Cl)cc3)CC2c2ccc(OCc3ccccc3)cc2)c(Cl)n1 (stereo not drawn) | 12.9 µM | 4.89 | 11.4 µM | –
31 | O=C(c1ccc(Cl)nc1)N1N=C(c2ccc(Cl)cc2)CC1c1ccc(Br)cc1 (stereo not drawn) | 7.34 µM | 5.134 | 9.87 µM | –
32 | COc1ccc(C2=NN(C(=O)c3ccc(C)nc3Cl)C(c3ccc(Cl)cc3)C2)cc1 (stereo not drawn) | 0.58 µM | 6.237 | 1.44 µM | –
33 | O=C(c1cncc(Br)c1)N1N=C(c2ccc(Cl)cc2)CC1c1ccc(OCc2ccccc2)cc1 (stereo not drawn) | 7.61 µM | 5.119 | 8.13 µM | –
34 | Cc1ccc(C(=O)N2N=C(c3ccc(Cl)cc3)CC2c2ccc(Br)cc2)cn1 (stereo not drawn) | 7.05 µM | 5.152 | 7.65 µM | –
35 | O=C(c1cncc(Br)c1)N1N=C(c2ccc(Cl)cc2)CC1c1ccc(Br)cc1 (stereo not drawn) | 7.82 µM | 5.107 | 8.01 µM | –
36 | COc1ccc(C2=NN(C(=O)c3cccnc3Cl)C(c3ccc(OCc4ccccc4)cc3)C2)cc1 (stereo not drawn) | 6.49 µM | 5.188 | 9.15 µM | –
